High-throughput results deposited in PubChem by several laboratories.
Calb FLC: C. albicans growth inhibition with fluconazole, primary screen, CaCi-2 strain, Alamar Blue fluorescence; C. albicans CaCi-2 (fluconazole-resistant clinical isolate) + fluconazole, 48 h; growth inhibition, % (no concentration beside the values); hit rate 0.57% among 300,000; AID 1979, 2009;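 active means growth inhibition above about 58% in most replicates, limit read from the data, passing the limit was not always enough; inconclusive means exactly half the replicates above a set limit; inactive means most replicates below a set limit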;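 further: all wells also contain fluconazole at 8 µg/ml as a sub-toxic cotreatment; 0% = median of DMSO wells and 100% = median of geldanamycin control wells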
VIM-2 inh: VIM-2 metallo-beta-lactamase inhibitors, primary screen, biochemical, epi-absorbance readout, Pseudomonas aeruginosa enzyme; purified VIM-2, nitrocefin hydrolysis, epi-absorbance fluorescence; inhibition, % at 5.6 µM; hit rate 0.89% among 290,000;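 active means inhibition above the mean of all tested compounds plus 3 SD, cutoff set per screening run, cut at about 7.5% in these data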;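 further: red hydrolysis product quenches plate fluorescence so inhibitors raise well fluorescence; 0% = enzyme with DMSO and 100% = DMSO without enzyme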
ARFGAP1 inh: inhibitors of rat ARFGAP1 GAP activity, primary screen, biochemical, fluorescence polarization, GDP tracer; Arfgap1-stimulated ARF1 GTP hydrolysis, GDP FP detection; AID 651572, 2012; hit rate 0.26% among 360,000; inhibition, % at 16.5 µM;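 active means inhibition above a per-plate limit, mean inhibition of low control wells plus 3 SD, cut at about 25% in these data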;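 further: 0% = DMSO wells with enzyme and 100% = wells lacking Arfgap1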
Target sequence (Q62848 1-136 limits assumed): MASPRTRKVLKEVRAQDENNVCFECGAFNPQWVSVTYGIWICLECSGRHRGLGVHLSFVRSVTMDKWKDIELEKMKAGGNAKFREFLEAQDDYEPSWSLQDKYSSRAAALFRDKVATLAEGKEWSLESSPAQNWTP
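System: truncated rat Arfgap1 GAP domain / Medium: HEPES-based buffer, pH 7.5 / Also added: N-terminally truncated human ARF1-GTP substrate / Incubation: enzyme reaction 120 min at 25 °C after 20 min preincubation / Measured by: FP of antibody-bound GDP Alexa 633 tracer, ex 620/em 688 nm / Replicates: singlicate, each compound tested once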
PHOSPHO1 inh: PubChem AID 1565 | Phosphoethanolamine/phosphocholine phosphatase (Homo sapiens), Q8TCT1 | recombinant PHOSPHO1, absorbance phosphatase assay | inhibition, % at 13.3 µM | hit rate 1.1% among 290,000; in the data active means inhibition above about 60%
IMP-1 inhibitor: IMP-1 metallo-beta-lactamase inhibitors, primary screen, biochemical, epi-absorbance readout, Pseudomonas aeruginosa enzyme | metallo-beta-lactamase IMP-1 (Pseudomonas aeruginosa) | purified IMP-1, nitrocefin hydrolysis, epi-absorbance fluorescence | inhibition, % at 5.6 µM | hit rate 0.45% among 290,000 | AID 1556, 2009;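 active means inhibition above the mean plus 3 SD of all compounds in the same screening run, cut at about 4.5% in these data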;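 further: 0% = IMP-1 with DMSO and 100% = DMSO wells lacking enzyme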
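Assay system: purified recombinant IMP-1 beta-lactamase. Input: IMP-1 0.2 nM before substrate addition. Buffer or medium: Zinc- and detergent-supplemented HEPES buffer, pH 7.1. Schedule: 25 °C, 15 min preincubation, 25 min reaction. Signal: Epi-absorbance fluorescence, 480 nm excitation, 530 nm emission. Evaluation: percent inhibition from optical density relative to buffer-blank wells.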
ASAP1 GAP inh: inhibitors of human ASAP1 ArfGAP activity, primary screen, biochemical, fluorescence polarization; inhibition, % at 16.5 µM; ASAP1-stimulated ARF1 GTP hydrolysis, GDP FP detection; Arf-GAP with SH3 domain, ANK repeat and PH domain-containing protein 1 (Homo sapiens), …; hit rate 0.19% among 360,000; in the data active means inhibition above about 25%;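 further: 0% = vehicle with enzyme and substrate and 100% = no enzyme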
Target sequence (Q9ULH1 325-724 limits assumed): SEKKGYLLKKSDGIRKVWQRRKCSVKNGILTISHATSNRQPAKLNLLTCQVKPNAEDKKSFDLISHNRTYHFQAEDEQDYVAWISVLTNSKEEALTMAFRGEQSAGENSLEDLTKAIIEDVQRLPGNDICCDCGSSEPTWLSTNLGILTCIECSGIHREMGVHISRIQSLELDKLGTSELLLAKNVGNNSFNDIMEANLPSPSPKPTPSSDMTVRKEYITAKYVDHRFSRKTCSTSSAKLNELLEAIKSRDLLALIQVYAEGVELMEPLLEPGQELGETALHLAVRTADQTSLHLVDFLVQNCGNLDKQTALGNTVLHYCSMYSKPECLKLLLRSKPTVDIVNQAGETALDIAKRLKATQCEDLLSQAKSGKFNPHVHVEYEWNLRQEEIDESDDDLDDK
Starred values were filed as active, the others as inactive; u = inconclusive; x = not tested or not shown. Compounds with a hit are over-represented: about 2.6% of the library has one in this group of screens.

SMILES | Calb FLC | VIM-2 inh | ARFGAP1 inh | PHOSPHO1 inh | IMP-1 inhibitor | ASAP1 GAP inh
O=C(Nc1nc(=O)c2ccccc2s1)c1ccccc1 | 87.2* | 11.0* | -8.3 | 17.4 | -2.4 | -9.9
CCOc1ccc(-n2c(C)cc(C(=O)CCl)c2C)cc1 | 90.7* | -0.2 | -1.4 | -16.5 | -0.6 | -12.7
CN1CCN(C(=O)c2cnn3c(C(F)(F)F)cc(-c4cccs4)nc23)CC1 | 1.5 | 8.6* | 4.6 | -8.2 | -4.0 | -0.3
Cn1cc(/C=N/Nc2ccccc2)c2ccccc21 | 101.3* | 0.2 | -6.7 | -18.4 | -1.0 | 11.6
CC(=O)c1ccc(N2C(=O)C3C(C2=O)C(C(=O)c2ccc(Cl)cc2)N2CCCC32)cc1 (stereo unspecified) | x | -7.0 | -3.5 | -65.2 | -3.4 | -5.8
COc1ccc(CN2CCC[C@]3(N[C@H](c4ccc(C)cc4)[C@@H]4C(=O)N(Cc5ccccc5)C(=O)[C@@H]43)C2=O)cc1 | x | x | 6.4 | x | x | 1.6
O=C(CN1CCN(c2ccccn2)CC1)Nc1ccc(OC(F)(F)F)cc1 | 2.7 | -5.1 | 1.8 | 28.6 | 6.1* | 7.4
N#C/C(=C(\O)Cc1ccccc1)c1nc2ccccc2[nH]1 | -4.1 | -4.8 | -1.0 | 10.7 | -4.1 | 1.5
COc1cccc(C=Nc2cccc3c(=O)[nH][nH]c(=O)c23)c1O | 1.5 | -4.5 | 0.8 | 58.5 | 0.0 | -7.9
O=C(NNC(=O)c1cc2ccccc2cc1O)c1cccs1 | 91.4* | -2.6 | -7.2 | 27.0 | -4.2 | 3.6
O=C1CSC(=S)N1c1cccnc1 | -3.9 | 1.1 | 13.4 | 97.5* | -1.5 | -1.0
C[C@H](O)[C@@H]1C(=O)N2CCc3c([nH]c4cccc(-c5ccccc5)c34)[C@@H]2C[C@@H]1N(C)CC1CCCCC1 | x | x | -4.2 | x | x | 1.1
NC(=O)c1c(NC(=O)c2ccco2)sc2c1CCC2 | 92.0* | -0.6 | -3.3 | 33.4 | -3.2 | 15.8
O=c1c2cc(N3CCOCC3)ccc2[nH]c(=S)n1Cc1ccc(Cl)cc1 | -2.9 | -4.0 | -0.2 | 81.7* | -3.1 | -8.0
CN(C)Cc1c(C(C)(C)O)[nH]c2cc(C(F)(F)F)ccc12 | x | x | -0.7 | x | x | -6.5
Cc1cccc(C)c1Nc1nnc(SCC(=O)NCc2cccs2)s1 | -32.3 | 0.0 | 2.6 | -5.1 | -1.7 | -3.0
N#CC1=C(N)OC2=C(CC/C2=C\c2ccccc2)C1c1ccccc1 (stereo unspecified) | 25.5 | -2.3 | -5.8 | 5.4 | 5.2* | 7.2
COC(=O)c1cc(NC(=O)CC2SC(=Nc3ccccc3)N(CCc3c[nH]c4ccccc34)C2=O)cc(C(=O)OC)c1 (stereo unspecified) | -6.3 | -2.6 | 15.7 | 25.5 | -3.2 | 27.6*
FC(F)(F)c1cccc(-n2cccc2/C=N/n2cnnc2)c1 | -2.2 | -3.2 | -9.7 | 94.1* | -3.4 | 0.4
C/C(=N\Nc1ccc(F)cc1F)c1ccc(N2CCOCC2)cc1 | 103.7* | -0.5 | 12.9 | -32.9 | -2.7 | -0.9
Cc1cc(C)n2cc(CSc3nc4ccccc4s3)nc2n1 | 18.5 | 10.5* | -1.5 | -16.4 | -0.8 | 1.1
CCn1cc(CN2CCc3c([nH]c4ccccc34)C2c2cccc(O)c2)c(C)n1 (stereo unspecified) | 28.0 | -3.8 | 15.6 | 63.7* | -3.4 | 12.3
Nc1nc2c(-c3ccc([N+](=O)[O-])cc3)nnn2c2ccccc12 | x | x | -3.3 | x | x | 12.5
CCc1n[nH]c(=S)n1/N=C/c1ccc2c(c1)OCO2 | 38.0 | 5.4 | -6.0 | 102.6* | -0.6 | -6.7
CN(C)c1ccc(C(=S)N2CCOCC2)cc1Br | -5.1 | -0.6 | 1.2 | 100.9* | -0.4 | -0.7
SMILES | Calb FLC | VIM-2 inh | ARFGAP1 inh | PHOSPHO1 inh | IMP-1 inhibitor | ASAP1 GAP inh
C=C1c2cc(C)ccc2NC(=O)N1c1ccc(C)cc1 | -4.6 | -2.6 | 1.1 | 73.3* | -1.1 | -1.6
CN(C)c1ccc(C(=S)N2CCCCC2)cc1Br | -5.0 | -2.3 | 1.3 | -1.3 | -2.3 | -10.1
C=CCC12C[C@@]3(O[C@H](c4ccc(C(F)(F)F)cc4)N=C3C[C@H](c3ccc(OC)cc3)[C@H]1C)N(Cc1ccc3c(c1)OCO3)C2=O | x | x | -5.8 | x | x | 3.4
CN1OC[C@@H]2CN(C(=O)c3cccc4ccccc34)[C@H](c3ccccc3Br)C[C@@H]21 | x | x | 7.2 | x | x | 6.7
CNC[C@H](Cc1ccccc1)NC[C@@H](Cc1cccc2ccccc12)NCCc1ccc(C)cc1 | 110.5* | -2.9 | 14.2 | 9.9 | -2.5 | -0.2
COC(=O)C1=C(C)N(Cc2ccc(C(F)(F)F)cc2)C(=NCc2ccc(C(F)(F)F)cc2)NC1c1ccc(F)cc1 (stereo unspecified) | x | x | 3.6 | x | x | 5.3
COc1ccc(C(=O)Nc2cccc(C(=O)N3CCN(C)CC3)c2)cc1 | -2.5 | 0.5 | -3.3 | -6.6 | -2.0 | 0.2
c1ccc(COc2ccccc2CNC2CCCC2)cc1 | -24.1 | -1.1 | 3.6 | 43.7 | -1.4 | 3.2
COc1ccc(N2C(=O)c3n[nH]c(C)c3C2c2ccc(F)cc2)cc1 (stereo unspecified) | x | x | 3.2 | x | x | -6.8
COCCCNC(=O)C[C@@H]1C[C@@]2(C(=O)OC)CCCCC=C2N(CCc2ccc(OC)c(OC)c2)C1=O | x | x | -4.6 | x | x | 21.0
COC(=O)c1sc(S(=O)(=O)Nc2ccc(C)c(C)c2)c(C(=O)OC)c1C | u | 2.4 | 7.3 | 5.7 | 1.0 | 2.2
Cc1[nH][nH]c(=O)c1C(c1ccc(-c2ccc(Cl)cc2Cl)o1)c1c(C)[nH][nH]c1=O | x | -0.9 | x | 64.2* | -1.7 | x
CCCCNC(=O)c1nc(-c2cc3ccccc3[nH]2)oc1-c1ccccc1 | x | x | 6.4 | x | x | 2.4
Cc1ccc(CN(C)C[C@H]2OCc3cnnn3CCCC(=O)N([C@H](C)CO)C[C@@H]2C)cc1 | x | x | -1.3 | x | x | -1.1
O=C(NC1CCCCC1)N(c1ccccc1)c1nnc(-c2cccc([N+](=O)[O-])c2)s1 | x | x | 10.9 | x | x | 5.2
CCCOc1cccc(C(=O)NC(=S)Nc2ccc(N3CCN(C)CC3)cc2)c1 | 5.2 | 12.1* | 2.6 | -9.0 | 0.3 | -1.8
Cc1c(OCC(=O)NCc2ccccn2)ccc2c(-c3ccccc3)cc(=O)oc12 | 0.8 | -2.7 | -2.3 | 34.3 | -2.5 | 8.5
CC(C)CC1C(=O)N(Cc2cn(Cc3ccco3)nn2)CCS(=O)(=O)N1Cc1ccc(-c2cccc(N(C)C)c2)cc1 (stereo unspecified) | x | x | 2.9 | x | x | 18.1
CCN(CC)C(=O)c1ncn2c1C(=O)N[C@H](C)C2 | x | x | -4.4 | x | x | -8.0
